Results on four compounds are retold here after ChEMBL document CHEMBL2062515, “Synthesis and evaluation of novel radioligands for positron emission tomography imaging of metabotropic glutamate receptor subtype 1 (mGluR1) in rodent brain” (J Med Chem, 2012).

pIC50, pKi: −log10 of the molar value. Activity calls are given as the source filed them. The rule behind the calls is not given here.

Series [1] has as its target Metabotropic glutamate receptor 1 (Rattus norvegicus) (UniProt P23385). The series is described as follows: Binding affinity to mGluR1 in Sprague-Dawley rat thalamus at 9.2 MBq after 30 mins by autoradiography. Particulars: 9.2 M, tested as the 11C-labelled form. A digest of the protocol: (§1)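 Rat brain sections (20 μm) were preincubated 20 min at room temperature in 50 mM Tris-HCl pH 7.4 with 1.2 mM MgCl₂ and 2 mM CaCl₂. They were then incubated 30 min at room temperature in fresh buffer with the ¹¹C radioligand (9.2 MBq, 0.5 nM), with or without JNJ-16259685 (1 μM) to define specific binding. Sections were washed 3 × 5 min in cold buffer, dipped in cold water and dried with cold air.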

Series [2] has the same target. The series is described as follows: Binding affinity to mGluR1 in Sprague-Dawley rat cerebellum at 0.4 MBq after 30 mins by autoradiography in presence of JNJ16259685.
The target is the same in series [3]. The series is described as follows: Binding affinity to mGluR1 in Sprague-Dawley rat striatum at 9.2 MBq after 30 mins by autoradiography. Particulars: 9.2 M, tested as the 11C-labelled form. A digest of the protocol: as §1
Series [4] has the same target. The series is described as follows: Binding affinity to mGluR1 in Sprague-Dawley rat striatum after 30 mins by autoradiography in presence of JNJ16259685. Particulars: tested as the 11C-labelled form.
Series [5] has the same target. As to the kind of experiment: Binding affinity to mGluR1 in Sprague-Dawley rat brain stem at 9.2 MBq after 30 mins by autoradiography. The format is tissue-based. Particulars: 9.2 M, tested as the 11C-labelled form. In short, it runs like this:
as §1

Series [6] has as its target Metabotropic glutamate receptor 1 (Rattus norvegicus, UniProt P23385). As to the kind of experiment: Displacement of 4-[18F]fluoro-N-[4-(6-(isopropylamino)pyrimidin-4-yl)-1,3-thiazol-2-yl]-N-methylbenzamide from mGluR1 in Sprague-Dawley rat brain homogenates after 1 hr. The series is classed as tissue-based. In short, it runs like this: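 Rat whole-brain homogenate (washed pellets in 50 mM Tris-HCl pH 7.4, 120 mM NaCl; diluted to 100 mg/mL in Tris-HCl with NaCl, KCl, MgCl₂, CaCl₂) incubated 1 h, room temperature with [¹⁸F]-ligand (3 nM in PBS) and competitor […] in 0.1% DMSO. Filtration on PEI-treated GF/C, gamma counting; Kd by Scatchard; IC50/Ki by nonlinear regression; duplicate, mean SE.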

Series [7] concerns the target Metabotropic glutamate receptor 1 (Rattus norvegicus) (UniProt P23385). The series is described as follows: Binding affinity to mGluR1 in Sprague-Dawley rat brain stem at 0.4 MBq after 30 mins by autoradiography. The series is classed as tissue-based.
Series [8] shares this target. As to the kind of experiment: Binding affinity to mGluR1 in Sprague-Dawley rat brain at 9.2 MBq after 30 mins by autoradiography relative to control in presence of JNJ16259685. The format is tissue-based. The conditions noted are these: 9.2 M, tested as the 11C-labelled form. In short, it runs like this: as §1
For series [9], the target named is Metabotropic glutamate receptor 5 (Rattus norvegicus, UniProt P31424). The series is described as follows: Displacement of [11C]-ABP688 from mGluR5 in Sprague-Dawley rat brain homogenates after 1 hr by gamma counting. The format is tissue-based. In short, it runs like this: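 mGluR5 competition in same rat brain homogenate, run as mGluR1 assay but with [¹¹C]ABP688-type radioligand: 1 h room temperature incubation, filtration through PEI-treated glass fiber filters, gamma counting, nonlinear regression for IC50.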
Sequence of Metabotropic glutamate receptor 5 (P31424 whole entry): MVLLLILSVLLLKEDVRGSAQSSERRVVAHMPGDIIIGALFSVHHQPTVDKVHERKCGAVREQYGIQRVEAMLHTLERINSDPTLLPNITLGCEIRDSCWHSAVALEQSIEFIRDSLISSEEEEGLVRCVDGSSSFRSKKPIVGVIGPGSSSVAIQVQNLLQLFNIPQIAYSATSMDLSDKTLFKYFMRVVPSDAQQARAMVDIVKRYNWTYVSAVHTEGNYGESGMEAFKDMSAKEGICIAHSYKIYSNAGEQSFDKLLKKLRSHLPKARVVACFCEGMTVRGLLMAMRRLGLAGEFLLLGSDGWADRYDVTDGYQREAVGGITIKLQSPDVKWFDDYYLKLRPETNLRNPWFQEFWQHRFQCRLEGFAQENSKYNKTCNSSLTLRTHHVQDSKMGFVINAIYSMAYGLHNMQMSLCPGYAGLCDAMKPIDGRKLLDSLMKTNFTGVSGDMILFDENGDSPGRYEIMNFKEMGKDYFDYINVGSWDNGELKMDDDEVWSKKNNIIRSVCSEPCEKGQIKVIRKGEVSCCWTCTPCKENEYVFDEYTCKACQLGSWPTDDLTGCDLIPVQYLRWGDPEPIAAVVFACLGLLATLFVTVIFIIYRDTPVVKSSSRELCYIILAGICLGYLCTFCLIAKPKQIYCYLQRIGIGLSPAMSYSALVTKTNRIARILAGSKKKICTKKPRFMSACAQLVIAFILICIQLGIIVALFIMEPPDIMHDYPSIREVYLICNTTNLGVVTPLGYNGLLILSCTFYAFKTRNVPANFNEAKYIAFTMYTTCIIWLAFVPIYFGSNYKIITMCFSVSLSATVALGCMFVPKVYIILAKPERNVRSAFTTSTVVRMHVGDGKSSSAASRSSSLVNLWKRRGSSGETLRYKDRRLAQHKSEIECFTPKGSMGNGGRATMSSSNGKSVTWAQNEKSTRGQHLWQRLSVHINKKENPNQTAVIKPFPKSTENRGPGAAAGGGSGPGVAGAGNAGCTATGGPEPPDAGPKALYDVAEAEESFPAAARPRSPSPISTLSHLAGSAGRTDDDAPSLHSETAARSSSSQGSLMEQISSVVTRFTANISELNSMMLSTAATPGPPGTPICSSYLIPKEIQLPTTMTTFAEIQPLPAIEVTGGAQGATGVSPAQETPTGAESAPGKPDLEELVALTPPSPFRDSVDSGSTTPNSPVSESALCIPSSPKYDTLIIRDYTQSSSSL

Series [10] deals with Metabotropic glutamate receptor 1 (Rattus norvegicus) (UniProt P23385). As to the kind of experiment: Binding affinity to mGluR1 in Sprague-Dawley rat striatum at 9.2 MBq after 30 mins by autoradiography relative to control in presence of JNJ16259685. Particulars: 9.2 M, tested as the 11C-labelled form. In short, it runs like this: as §1
Sequence of Metabotropic glutamate receptor 1 (Rattus norvegicus) (P23385 19-1199 limits assumed): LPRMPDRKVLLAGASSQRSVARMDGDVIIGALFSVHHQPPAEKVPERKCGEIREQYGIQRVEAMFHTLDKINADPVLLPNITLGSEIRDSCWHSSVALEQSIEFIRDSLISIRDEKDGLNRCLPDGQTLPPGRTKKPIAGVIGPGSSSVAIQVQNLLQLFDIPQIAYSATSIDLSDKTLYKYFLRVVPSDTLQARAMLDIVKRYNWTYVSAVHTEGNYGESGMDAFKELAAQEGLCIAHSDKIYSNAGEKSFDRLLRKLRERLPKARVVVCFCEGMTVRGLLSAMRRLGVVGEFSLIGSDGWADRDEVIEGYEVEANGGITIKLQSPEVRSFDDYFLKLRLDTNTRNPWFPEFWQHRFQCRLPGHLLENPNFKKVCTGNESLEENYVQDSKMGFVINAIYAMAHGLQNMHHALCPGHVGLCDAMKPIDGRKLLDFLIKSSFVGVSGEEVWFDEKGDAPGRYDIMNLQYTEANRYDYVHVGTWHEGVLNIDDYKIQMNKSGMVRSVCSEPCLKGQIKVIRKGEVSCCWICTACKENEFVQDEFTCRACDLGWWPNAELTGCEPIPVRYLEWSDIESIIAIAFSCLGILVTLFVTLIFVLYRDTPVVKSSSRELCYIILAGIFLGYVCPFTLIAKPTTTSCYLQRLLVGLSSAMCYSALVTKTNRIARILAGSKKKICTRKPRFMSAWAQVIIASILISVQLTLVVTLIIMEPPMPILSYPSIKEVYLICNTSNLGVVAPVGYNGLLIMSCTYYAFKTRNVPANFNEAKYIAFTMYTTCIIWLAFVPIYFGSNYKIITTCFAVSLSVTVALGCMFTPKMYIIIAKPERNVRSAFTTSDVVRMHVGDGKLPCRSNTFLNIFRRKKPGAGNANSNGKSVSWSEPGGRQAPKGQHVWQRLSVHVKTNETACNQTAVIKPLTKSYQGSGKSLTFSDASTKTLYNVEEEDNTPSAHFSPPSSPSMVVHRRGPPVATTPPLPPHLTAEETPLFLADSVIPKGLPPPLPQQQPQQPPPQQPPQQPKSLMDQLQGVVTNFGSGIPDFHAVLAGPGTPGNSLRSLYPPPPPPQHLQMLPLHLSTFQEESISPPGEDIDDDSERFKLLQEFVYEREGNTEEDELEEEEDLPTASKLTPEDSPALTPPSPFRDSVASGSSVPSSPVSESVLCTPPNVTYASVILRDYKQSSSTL
Series [11] has the same target. The series is described as follows: Binding affinity to mGluR1 in Sprague-Dawley rat cerebellum at 9.2 MBq after 30 mins by autoradiography. The conditions noted are these: 9.2 M, tested as the 11C-labelled form. In short, it runs like this:
as §1

Series [12] has the same target. As to the kind of experiment: Binding affinity to mGluR1 in Sprague-Dawley rat thalamus at 9.2 MBq after 30 mins by autoradiography relative to control in presence of JNJ16259685. Particulars: 9.2 M, tested as the 11C-labelled form. In short, it runs like this:
as §1

The target is the same in series [13]. The series is described as follows: Binding affinity to mGluR1 in Sprague-Dawley rat thalamus at 0.4 MBq after 30 mins by autoradiography. A digest of the protocol: (§2)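 Sections were 20 μm rat brain slices, preincubated 20 min at room temperature in 50 mM Tris-HCl pH 7.4 containing 1.2 mM MgCl₂ and 2 mM CaCl₂. Incubation was 30 min at room temperature with an ¹⁸F radioligand at 0.4 MBq (5 pM or 4 pM), with or without JNJ-16259685 (1 μM). Sections were washed 3 × 5 min in cold buffer, rinsed in cold distilled water and air-dried cold.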

Series [14] shares this target. As to the kind of experiment: Binding affinity to mGluR1 in Sprague-Dawley rat cerebellum at 9.2 MBq after 30 mins by autoradiography relative to control in presence of JNJ16259685. Particulars: 9.2 M, tested as the 11C-labelled form. A digest of the protocol: as §1
The nature of series [15]: Lipophilicity, log D of the compound in octanol-phosphate buffer at pH 7.4 by Shake flask method. The series is classed as physicochemical. A digest of the protocol: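 Radioligand shaken with n-octanol and 0.1 M sodium phosphate buffer pH 7.4 (3.0 g each), vortex 3 min room temperature, centrifuged 2330g 5 min; phases weighed and counted, octanol repartitioned until constant. LogD = log(cpm/g octanol / cpm/g buffer); triplicate.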

Series [16] has as its target Metabotropic glutamate receptor 1 (Rattus norvegicus) (UniProt P23385). As to the kind of experiment: Binding affinity to mGluR1 in Sprague-Dawley rat brain stem after 30 mins by autoradiography in presence of JNJ16259685. The conditions noted are these: tested as the 11C-labelled form.
The target is the same in series [17]. The series is described as follows: Binding affinity to mGluR1 in Sprague-Dawley rat thalamus after 30 mins by autoradiography in presence of JNJ16259685. Particulars: tested as the 11C-labelled form.
Series [18] shares this target. The series is described as follows: Binding affinity to mGluR1 in Sprague-Dawley rat brain stem at 9.2 MBq after 30 mins by autoradiography relative to control in presence of JNJ16259685. The series is classed as tissue-based. The conditions noted are these: 9.2 M, tested as the 11C-labelled form. A digest of the protocol:
as §1

Series [19] shares this target. As to the kind of experiment: Binding affinity to mGluR1 in Sprague-Dawley rat striatum at 0.4 MBq after 30 mins by autoradiography. In short, it runs like this:
as §2

For series [20] the target is unchanged. As to the kind of experiment: Binding affinity to mGluR1 in Sprague-Dawley rat cerebellum at 0.4 MBq after 30 mins by autoradiography.
The target is the same in series [21]. As to the kind of experiment: Binding affinity to mGluR1 in Sprague-Dawley rat brain stem at 0.4 MBq after 30 mins by autoradiography in presence of JNJ16259685. Particulars: 0.4 M, tested as the 18F-labelled form. The series is classed as tissue-based. A digest of the protocol:
as §2

For series [22] the target is unchanged. As to the kind of experiment: Binding affinity to mGluR1 in Sprague-Dawley rat striatum at 0.4 MBq after 30 mins by autoradiography in presence of JNJ16259685. Particulars: 0.4 M, tested as the 18F-labelled form. In short, it runs like this:
as §2

Series [23] shares this target. The series is described as follows: Binding affinity to mGluR1 in Sprague-Dawley rat thalamus at 0.4 MBq after 30 mins by autoradiography in presence of JNJ16259685. Particulars: 0.4 M, tested as the 18F-labelled form. In short, it runs like this: as §2
Setting [24] is: 9.2 M, in the assay text read “9.2 MBq” for “0.4 MBq”, tested as the 11C-labelled form.
Setting [25] is: 0.4 M, tested as the 18F-labelled form.

Sequence of Metabotropic glutamate receptor 1 (P23385 whole entry): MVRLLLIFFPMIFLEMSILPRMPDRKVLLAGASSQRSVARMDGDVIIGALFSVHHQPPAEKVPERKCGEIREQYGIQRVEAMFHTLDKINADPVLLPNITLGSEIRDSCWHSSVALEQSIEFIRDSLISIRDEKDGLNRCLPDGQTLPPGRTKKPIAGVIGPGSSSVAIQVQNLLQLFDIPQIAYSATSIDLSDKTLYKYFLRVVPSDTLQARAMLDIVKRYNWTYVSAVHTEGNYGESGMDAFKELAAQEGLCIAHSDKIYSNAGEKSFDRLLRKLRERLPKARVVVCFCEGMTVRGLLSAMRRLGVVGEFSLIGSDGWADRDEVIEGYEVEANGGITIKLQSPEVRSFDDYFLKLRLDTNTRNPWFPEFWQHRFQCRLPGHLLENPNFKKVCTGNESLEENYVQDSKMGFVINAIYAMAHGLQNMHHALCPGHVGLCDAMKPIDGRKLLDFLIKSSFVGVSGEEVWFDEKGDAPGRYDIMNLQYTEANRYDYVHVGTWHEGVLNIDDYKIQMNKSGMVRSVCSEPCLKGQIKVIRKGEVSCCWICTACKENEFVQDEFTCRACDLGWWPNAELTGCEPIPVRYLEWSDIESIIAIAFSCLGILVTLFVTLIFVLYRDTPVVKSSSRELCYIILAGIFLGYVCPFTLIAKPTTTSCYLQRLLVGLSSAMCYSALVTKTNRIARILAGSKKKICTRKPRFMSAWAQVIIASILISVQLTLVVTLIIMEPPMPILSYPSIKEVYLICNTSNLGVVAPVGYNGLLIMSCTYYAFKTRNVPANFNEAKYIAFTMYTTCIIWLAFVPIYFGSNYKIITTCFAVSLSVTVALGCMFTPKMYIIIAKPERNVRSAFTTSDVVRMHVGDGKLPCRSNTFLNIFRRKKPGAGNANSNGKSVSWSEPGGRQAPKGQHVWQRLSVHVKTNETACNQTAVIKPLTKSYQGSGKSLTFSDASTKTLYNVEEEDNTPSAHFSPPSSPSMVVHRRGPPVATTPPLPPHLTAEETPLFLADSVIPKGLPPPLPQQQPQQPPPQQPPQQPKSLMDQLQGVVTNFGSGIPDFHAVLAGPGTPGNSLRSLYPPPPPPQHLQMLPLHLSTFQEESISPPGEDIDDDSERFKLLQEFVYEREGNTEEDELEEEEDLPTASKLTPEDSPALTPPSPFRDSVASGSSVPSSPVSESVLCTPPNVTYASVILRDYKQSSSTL

With `COc1ccc(C(=O)N(C)c2nc(-c3cc(NC(C)C)ncn3)cs2)cc1`, the outcome in series [1], in series [3], in series [5], in series [7] (setting [24]), in series [11] and in [13] (setting [24]) was Active. The result in series [19] (setting [24]) and in series [20] (setting [24]) was Active. The result in series [2] (setting [24]), in series [4], in series [16] and in series [17] was inactive. Besides, the negative logarithm of the IC50 (pIC50) (usually −log10 of the IC50, conventionally taken in molar units) is 7.49 in [6] and below 5.00 in [9]. The negative logarithm of the Ki (pKi) (as a rule, the Ki on a negative log10 scale, so that one unit is a factor of ten) in [6] was 7.90. In addition, the Activity in [8] is above 70%; in [10], 30%; in [12], 30%; in [14] it was 30%; in series [18] it was 30%. Also, the logD (as a rule, the decadic logarithm of the distribution of all forms, ionised or not, between an organic phase and buffer at a given pH) in [15] was 2.57.

Turning to `CC(C)Nc1cc(-c2csc(N(C)C(=O)c3ccc(OCCCF)cc3)n2)ncn1`, the outcome in series [2] (setting [25]), in series [21], in series [22] and in series [23] was inactive. The negative logarithm of the IC50 (pIC50) in series [6] and in series [9] was below 5.00 in each case. The compound also showed a pKi in series [6] below 5.30. Besides, the result in series [7] (setting [25]), in series [13] (setting [25]), in series [19] (setting [25]) and in [20] (setting [25]) was Active. The compound further had a logD in [15] of 2.8.

Take `CC(C)Nc1cc(-c2csc(N(C)C(=O)c3ccc(OCCF)cc3)n2)ncn1`: the result in series [2] (setting [25]), in series [21], in series [22] and in [23] was inactive. For the same compound, the results for the pIC50 in series [6] and in [9] were 6.40 and below 5.00, respectively. Further, in series [6], the negative-log Ki (pKi) was 6.82. Moreover, the outcome in [7] (setting [25]), in [13] (setting [25]), in series [19] (setting [25]) and in series [20] (setting [25]) was Active. The same compound showed a pH-dependent lipophilicity (logD) in series [15] of 2.59.

`CC(C)Nc1cc(-c2csc(N(C)C(=O)c3ccc(F)cc3)n2)ncn1`: the negative-log IC50 (pIC50) is 7.86 in [6] and below 5.00 in series [9]. In series [6], the pKi is 8.27. In addition, the logD in series [15] was 1.45.
